Test results taken from ChEMBL document CHEMBL2074042, “beta-lactam antibiotics as substrates for OCTN2, an organic cation/carnitine transporter” (J Biol Chem, 2000).
pIC50: −log10 of the molar value.

Experiments:
Type in all cases: functional, cell-based
[1] = molecular target: T1, Solute carrier family 15 member 1 (Homo sapiens) (UniProt P46059); assay: TP_TRANSPORTER: inhibition of Gly-Sar uptake (Gly-Sar: 50 uM, Cefoselis: 2500uM) in PEPT1-expressing HeLa cells; set-up: scale not given: the % may be the effect or the level left
T1 sequence (whole entry): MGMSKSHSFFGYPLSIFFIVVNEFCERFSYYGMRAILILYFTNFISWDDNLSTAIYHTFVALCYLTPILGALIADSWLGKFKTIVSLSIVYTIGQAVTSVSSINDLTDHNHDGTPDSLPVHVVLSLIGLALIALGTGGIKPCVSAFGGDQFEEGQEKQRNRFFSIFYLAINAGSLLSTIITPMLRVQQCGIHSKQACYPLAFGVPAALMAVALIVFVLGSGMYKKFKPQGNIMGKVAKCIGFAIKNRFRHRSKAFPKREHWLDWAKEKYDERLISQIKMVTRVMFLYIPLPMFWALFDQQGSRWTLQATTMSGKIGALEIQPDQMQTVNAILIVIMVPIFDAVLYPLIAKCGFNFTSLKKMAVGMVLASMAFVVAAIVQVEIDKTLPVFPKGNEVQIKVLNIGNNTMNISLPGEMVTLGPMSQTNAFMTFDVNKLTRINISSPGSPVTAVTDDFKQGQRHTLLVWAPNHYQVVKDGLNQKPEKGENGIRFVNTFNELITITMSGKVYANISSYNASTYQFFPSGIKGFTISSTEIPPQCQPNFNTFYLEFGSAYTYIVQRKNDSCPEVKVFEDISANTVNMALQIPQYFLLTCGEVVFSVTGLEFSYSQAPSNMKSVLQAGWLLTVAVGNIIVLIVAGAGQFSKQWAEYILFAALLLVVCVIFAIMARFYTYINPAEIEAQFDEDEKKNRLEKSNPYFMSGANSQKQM
Summary of the method: (§1)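 HeLa cells expressing human PEPT1 cDNA. [14C]glycylsarcosine (50 μM) uptake for 5 min in Mes/Tris buffer, pH 6.0, giving an H+ gradient, with test compound at 2.5 mM. Vector-transfected uptake subtracted. Percent of control, n=3, mean ± S.E.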

[2] = molecular target: T2, OCTN2 (organic cation/carnitine transporter 2) (Rattus norvegicus, UniProt O70594); assay: TP_TRANSPORTER: inhibition of Carnitine uptake (Carnitine: 0.02 uM, Cefoselis: 2500 uM) in OCTN2-expressing HeLa cells; set-up: scale not given: the % may be the effect or the level left; conditions: human, probe carnitine (0.02 uM), read-out: Activity
T2 sequence (O70594 whole entry): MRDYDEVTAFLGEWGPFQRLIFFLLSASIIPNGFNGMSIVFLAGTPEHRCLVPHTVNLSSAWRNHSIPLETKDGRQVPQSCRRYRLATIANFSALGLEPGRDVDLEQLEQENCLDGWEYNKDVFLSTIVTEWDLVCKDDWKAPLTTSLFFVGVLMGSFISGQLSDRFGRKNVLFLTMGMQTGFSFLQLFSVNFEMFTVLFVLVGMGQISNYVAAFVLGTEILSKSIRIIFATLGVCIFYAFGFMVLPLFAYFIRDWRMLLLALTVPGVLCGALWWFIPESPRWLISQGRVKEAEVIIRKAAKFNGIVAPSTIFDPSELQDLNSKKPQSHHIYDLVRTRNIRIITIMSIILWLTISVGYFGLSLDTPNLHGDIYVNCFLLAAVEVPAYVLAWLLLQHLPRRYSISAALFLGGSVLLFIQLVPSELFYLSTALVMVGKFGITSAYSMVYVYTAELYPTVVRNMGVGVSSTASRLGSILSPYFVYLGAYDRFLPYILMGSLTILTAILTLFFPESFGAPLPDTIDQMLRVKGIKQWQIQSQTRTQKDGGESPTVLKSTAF
Summary of the method: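 HeLa cells expressed human or rat OCTN2 cDNA by vaccinia virus/T7 system. [3H]carnitine (20 nM) uptake for 30 min at room temperature in Na+-containing Hepes/Tris buffer, pH 7.5, with β-lactam at 2.5 mM. Lysate radioactivity counted. Endogenous activity from vector-only cells subtracted. Four measurements from two transfections.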

[3] = molecular target: T3, Solute carrier family 15 member 2 (Rattus norvegicus) (UniProt Q63424); assay: TP_TRANSPORTER: inhibition of Gly-Sar uptake (Gly-Sar: 25 uM, Cefoselis: 2500uM) in PEPT2-expressing HeLa cells; set-up: scale not given: the % may be the effect or the level left
T3 sequence (whole entry): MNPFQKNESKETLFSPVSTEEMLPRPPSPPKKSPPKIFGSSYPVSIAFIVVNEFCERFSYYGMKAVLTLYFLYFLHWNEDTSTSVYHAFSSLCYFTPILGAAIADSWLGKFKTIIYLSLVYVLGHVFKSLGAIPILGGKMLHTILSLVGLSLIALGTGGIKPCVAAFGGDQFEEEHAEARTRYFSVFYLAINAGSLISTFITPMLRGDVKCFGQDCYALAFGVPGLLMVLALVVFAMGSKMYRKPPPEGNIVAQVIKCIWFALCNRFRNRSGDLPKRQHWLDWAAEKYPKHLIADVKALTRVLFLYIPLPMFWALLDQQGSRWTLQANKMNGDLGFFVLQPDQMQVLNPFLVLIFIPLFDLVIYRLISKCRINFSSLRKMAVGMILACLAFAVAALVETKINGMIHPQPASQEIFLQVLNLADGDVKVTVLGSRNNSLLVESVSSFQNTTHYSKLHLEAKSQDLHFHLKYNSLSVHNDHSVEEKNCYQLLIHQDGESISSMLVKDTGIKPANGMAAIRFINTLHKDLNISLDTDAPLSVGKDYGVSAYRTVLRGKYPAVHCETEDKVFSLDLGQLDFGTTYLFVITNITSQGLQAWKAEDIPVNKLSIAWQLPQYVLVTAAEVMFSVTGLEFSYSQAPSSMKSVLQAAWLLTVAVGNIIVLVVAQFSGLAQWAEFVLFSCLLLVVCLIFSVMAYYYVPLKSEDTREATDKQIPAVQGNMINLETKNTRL
Summary of the method: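 HeLa cells expressing rat PEPT2 cDNA. [14C]glycylsarcosine (25 μM) uptake for 5 min under an inward H+ gradient in Mes/Tris buffer, pH 6.0, with test compound at 2.5 mM. Vector-cell uptake subtracted. Results as percent of control, three independent measurements, mean ± S.E.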

[4] = molecular target: T4, Organic cation/carnitine transporter 2 (Homo sapiens, UniProt O76082); assay: TP_TRANSPORTER: inhibition of Carnitine uptake (Carnitine: 0.02 uM) in OCTN2-expressing HeLa cells
T4 sequence (O76082 whole entry): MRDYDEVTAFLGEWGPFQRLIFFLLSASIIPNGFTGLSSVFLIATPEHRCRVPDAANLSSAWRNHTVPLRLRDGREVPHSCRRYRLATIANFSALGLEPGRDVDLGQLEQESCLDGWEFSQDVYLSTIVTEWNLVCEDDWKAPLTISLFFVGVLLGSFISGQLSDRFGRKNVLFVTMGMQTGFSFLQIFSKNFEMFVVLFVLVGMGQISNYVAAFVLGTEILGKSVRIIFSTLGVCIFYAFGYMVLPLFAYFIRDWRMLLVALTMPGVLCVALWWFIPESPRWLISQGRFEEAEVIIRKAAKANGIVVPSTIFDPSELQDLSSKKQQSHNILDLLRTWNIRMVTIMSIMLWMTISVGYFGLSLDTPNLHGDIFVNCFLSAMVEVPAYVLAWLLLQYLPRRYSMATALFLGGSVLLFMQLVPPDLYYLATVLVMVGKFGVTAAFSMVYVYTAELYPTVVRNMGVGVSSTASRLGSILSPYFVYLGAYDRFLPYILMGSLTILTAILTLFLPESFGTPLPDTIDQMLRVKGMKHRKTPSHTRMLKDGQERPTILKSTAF

[5] = molecular target: T3, Solute carrier family 15 member 2 (Rattus norvegicus); assay: TP_TRANSPORTER: inhibition of Gly-Sar uptake (Gly-Sar: 25 uM, Ceftazidime: 2500uM) in PEPT2-expressing HeLa cells
Summary of the method: (§2)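 HeLa cells were transfected with human PEPT1 or rat PEPT2 cDNA. [14C]glycylsarcosine uptake (50 μM for PEPT1, 25 μM for PEPT2) ran 5 min at room temperature, inward H+ gradient, 25 mM Mes/Tris pH 6.0 buffer, antibiotic 2.5 mM. Vector-cell uptake was subtracted and lysates were scintillation-counted. Mean ± S.E., three measurements.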

[6] = molecular target: T5, Organic cation/carnitine transporter 2 (Rattus norvegicus, UniProt O70594); assay: (§3) TP_TRANSPORTER: inhibition of Carnitine uptake (Carnitine: 0.02 uM, Ceftazidime: 2500 uM) in OCTN2-expressing HeLa cells; conditions: human
T5 sequence (O70594 whole entry): T2 sequence (O70594 whole entry)

[7] = molecular target: T4, Organic cation/carnitine transporter 2; assay: as §3
[8] = molecular target: T1, Solute carrier family 15 member 1 (Homo sapiens); assay: TP_TRANSPORTER: inhibition of Gly-Sar uptake (Gly-Sar: 50 uM, Ceftazidime: 2500uM) in PEPT1-expressing HeLa cells; summary of the method: as §2
[9] = molecular target: T4, Organic cation/carnitine transporter 2; assay: TP_TRANSPORTER: inhibition of Carnitine uptake (Carnitine: 0.02 uM, Cephalexin: 2500 uM) in OCTN2-expressing HeLa cells
[10] = molecular target: T1, Solute carrier family 15 member 1 (Homo sapiens); assay: TP_TRANSPORTER: inhibition of Gly-Sar uptake (Gly-Sar: 50 uM, CER: 2500uM) in PEPT1-expressing HeLa cells; summary of the method: as §1
[11] = molecular target: T4, Organic cation/carnitine transporter 2; assay: TP_TRANSPORTER: uptake in OCTN2-expressing HeLa cells
Summary of the method: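 hOCTN2 or vector-transfected HeLa cells incubated with 1 mM cephaloridine for 1 h at 37 °C in NaCl or N-methyl-D-glucamine chloride (Na+-free) medium. Cells lysed in water and lysate centrifuged. Supernatant cephaloridine quantified by C18 HPLC with UV at 254 nm against a standard curve, expressed per 10^6 cells.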

[12] = molecular target: T4, Organic cation/carnitine transporter 2; assay: TP_TRANSPORTER: inhibition of Carnitine uptake (Carnitine: 0.02 uM, Cephradine: 2500 uM) in OCTN2-expressing HeLa cells
[13] = molecular target: T4, Organic cation/carnitine transporter 2; assay: TP_TRANSPORTER: inhibition of Carnitine uptake (Carnitine: 0.02 uM, Cyclacillin: 2500 uM) in OCTN2-expressing HeLa cells

CO/N=C(\C(=O)N[C@@H]1C(=O)N2C(C(=O)[O-])=C(C[n+]3ccc(N)n3CCO)CS[C@H]12)c1csc(N)n1 [CEFOSELIS]
Activity [1]: 76%
activity at 2500 µM [2]: 71%
Activity [3]: 83%
pIC50 [4]: 2.19

CC(C)(O/N=C(\C(=O)N[C@@H]1C(=O)N2C(C(=O)[O-])=C(C[n+]3ccccc3)CS[C@H]12)c1csc(N)n1)C(=O)O [CEFTAZIDIME]
Activity [5]: is not an inhibitor [-]
Activity [6]: is not an inhibitor [-]
Activity [7]: is not an inhibitor [-]
Activity [8]: is not an inhibitor [-]

CC1=C(C(=O)O)N2C(=O)[C@@H](NC(=O)[C@H](N)c3ccccc3)[C@H]2SC1 [CEPHALEXIN ANHYDROUS]
Activity [9]: is not an inhibitor [-]

O=C(Cc1cccs1)N[C@@H]1C(=O)N2C(C(=O)[O-])=C(C[n+]3ccccc3)CS[C@H]12 [CEPHALORIDINE]
Activity [10]: is not an inhibitor [-]
Activity [11]: substrate [+]

CC1=C(C(=O)O)N2C(=O)[C@@H](NC(=O)[C@H](N)C3=CCC=CC3)[C@H]2SC1 [CEPHRADINE]
Activity [12]: is not an inhibitor [-]

CC1(C)S[C@@H]2[C@H](NC(=O)C3(N)CCCCC3)C(=O)N2[C@H]1C(=O)O [CYCLACILLIN]
Activity [13]: is not an inhibitor [-]
